≈ marks a conversion by molar mass, not a printed value.

The first test relates to Micrococcus luteus. The test can be described thus: Antibacterial activity against Micrococcus luteus ATCC 9341 by bioautographic assay. The class given is functional.
Conditions: not given
The procedure, abridged: (§1)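 Overnight 37° nutrient-broth cultures; the developed TLC plate was dipped in the bacterial suspension and held moist at 37° for 20 h. It was then sprayed with 0.5% iodonitrotetrazolium chloride in H₂O and kept a further 4 h moist at 37°. Pure compounds were spotted (3 mm) at 0.1–5 μg in CH₂Cl₂, with chloramphenicol as positive control.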
`COc1cc(O)c(C(=O)CCc2ccccc2)c(O)c1` yielded an MIC of 0.3 µg.

In the case of `COC(=O)c1ccc2c(c1)C[C@H](C(C)(C)O)O2` [ANODENDROIC ACID METHYL ESTER], the MIC is more than 5 µg.

`COc1cc(O)c(C(=O)CCc2ccc(O)cc2)c(O)c1` [ASEBOGENIN] displayed an MIC of 0.6 µg.

As for `O=C(N[C@H](CO)[C@H](O)c1ccc([N+](=O)[O-])cc1)C(Cl)Cl` [CHLORAMPHENICOL], the MIC is 0.05 µg.

The molecule `COC(=O)c1ccc(O)c(C(C=C(C)C)c2c(OC)cc(O)c(C(=O)CCc3ccccc3)c2O)c1` (stereo not given) [PIPERADUNCIN A] yielded an MIC of 1.6 µg.

Take `COC(=O)c1ccc(O)c([C@H]2c3c(OC)cc(O)c(C(=O)CCc4ccccc4)c3O[C@@H]2C(C)(C)O)c1` [PIPERADUNCIN B]: the MIC came to 0.4 µg.

For the molecule `COc1cc(O)c(C(=O)CCc2ccccc2)c(O)c1Cc1c(OC)cc(O)c(C(=O)CCc2ccccc2)c1O` [PIPERADUNCIN C], the MIC is 3 µg.

`COc1cc(O)c2c(c1)O[C@H](c1ccc(O)cc1)CC2=O` [SAKURANETIN] yielded an MIC of 2 µg.

Another test has as its system Biomphalaria glabrata. Briefly: Molluscicidal activity against Biomphalaria glabrata assessed as mortality after 24 hrs by microscopy.
Conditions: not given
The class given is functional. The procedure, abridged: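 Snails exposed to samples dissolved in 100 μl DMSO and diluted to 100 ml with distilled H₂O. After 24 h, snails counted dead when no heartbeat was seen under the microscope.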
On to `COc1cc(O)c(C(=O)CCc2ccccc2)c(O)c1`, for which the LC100 was more than 30 ppm.

In the case of `COc1cc(O)c(C(=O)CCc2ccc(O)cc2)c(O)c1` [ASEBOGENIN], the LC100 worked out at 12 ppm.

Consider `COc1cc(O)c2c(c1)O[C@H](c1ccc(O)cc1)CC2=O` [SAKURANETIN], for which the LC100 is listed as more than 30 ppm.

The subject of another test is Bacillus subtilis. The test can be described thus: Antibacterial activity against Bacillus subtilis ATCC 6633 by bioautographic assay. The class given is functional.
Conditions: not given
In short, it runs like this:
as §1
As for `COc1cc(O)c(C(=O)CCc2ccccc2)c(O)c1`, the MIC turned out to be 0.3 µg.

The molecule `COC(=O)c1ccc2c(c1)C[C@H](C(C)(C)O)O2` [ANODENDROIC ACID METHYL ESTER] yielded an MIC of 3.2 µg.

`COc1cc(O)c(C(=O)CCc2ccc(O)cc2)c(O)c1` [ASEBOGENIN] gave an MIC of 0.1 µg.

In turn, `O=C(N[C@H](CO)[C@H](O)c1ccc([N+](=O)[O-])cc1)C(Cl)Cl` [CHLORAMPHENICOL] registered an MIC of 0.02 µg.

`COC(=O)c1ccc(O)c(C(C=C(C)C)c2c(OC)cc(O)c(C(=O)CCc3ccccc3)c2O)c1` (stereo not given) [PIPERADUNCIN A] yielded an MIC of 1.6 µg.

Take `COC(=O)c1ccc(O)c([C@H]2c3c(OC)cc(O)c(C(=O)CCc4ccccc4)c3O[C@@H]2C(C)(C)O)c1` [PIPERADUNCIN B]: the MIC was 0.2 µg.

In the case of `COc1cc(O)c(C(=O)CCc2ccccc2)c(O)c1Cc1c(OC)cc(O)c(C(=O)CCc2ccccc2)c1O` [PIPERADUNCIN C], the MIC is 1.5 µg.

Molecule `COc1cc(O)c2c(c1)O[C@H](c1ccc(O)cc1)CC2=O` [SAKURANETIN] gave an MIC of 0.5 µg.

The test system of another test is KB. Briefly: Cytotoxicity against human KB cells after 72 hrs. As to conditions: read-out: ED50 (the source's name). The class given is functional. The procedure, abridged: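 KB cells were grown in BME with 10% heat-inactivated FBS at 37° under 5% CO₂. Samples in DMSO (final 0.5%) were added at log growth phase, at five concentrations, for 72 h. Growth was measured by protein determination as a percentage of DMSO-only controls, corrected for starting cell number. Assays were run in duplicate, and ED₅₀ was taken from semilogarithmic plots of the averaged data.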
For `COc1cc(O)c(C(=O)CCc2ccccc2)c(O)c1`, the EC50 is more than 10 µg/mL.

Regarding `COC(=O)c1ccc2c(c1)C[C@H](C(C)(C)O)O2` [ANODENDROIC ACID METHYL ESTER], the EC50 was more than 10 µg/mL.

As to `COc1cc(O)c(C(=O)CCc2ccc(O)cc2)c(O)c1` [ASEBOGENIN], the EC50 was more than 10 µg/mL.

Take `COC(=O)c1ccc(O)c(C(C=C(C)C)c2c(OC)cc(O)c(C(=O)CCc3ccccc3)c2O)c1` (stereo not given) [PIPERADUNCIN A]: the EC50 came out at 2.3 µg/mL (≈ 4.69 µM).

Regarding `COC(=O)c1ccc(O)c([C@H]2c3c(OC)cc(O)c(C(=O)CCc4ccccc4)c3O[C@@H]2C(C)(C)O)c1` [PIPERADUNCIN B], the EC50 stood at 4.7 µg/mL (≈ 9.28 µM).

As to `COc1cc(O)c(C(=O)CCc2ccccc2)c(O)c1Cc1c(OC)cc(O)c(C(=O)CCc2ccccc2)c1O` [PIPERADUNCIN C], the EC50 is more than 10 µg/mL.

In the case of `COc1cc([C@@H]2c3cc4c(cc3[C@H](O)[C@H]3COC(=O)[C@H]23)OCO4)cc(OC)c1OC` [PODOFILOX], the EC50 worked out at 0.0003 µg/mL (≈ 0.000724 µM).

As to `COc1cc(O)c2c(c1)O[C@H](c1ccc(O)cc1)CC2=O` [SAKURANETIN], the EC50 amounted to 10 µg/mL (≈ 34.9 µM).

The next test has as its system Escherichia coli. The test can be described thus: Antibacterial activity against Escherichia coli ATCC 25922 by bioautographic assay. The class given is functional.
Conditions: not given
In short, it runs like this: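 Bioautography used an overnight 37° nutrient-broth culture, and the developed TLC plate was dipped in the suspension. It was incubated moist at 37° for 6 h, sprayed with 0.5% aqueous iodonitrotetrazolium chloride, then kept moist at room temperature for 15 h. White zones against pink colonies marked inhibition. Pure compounds were spotted (3 mm) at 0.1–5 μg in CH₂Cl₂, with chloramphenicol as positive control.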
Consider `COc1cc(O)c(C(=O)CCc2ccccc2)c(O)c1`, for which the MIC is more than 5 µg.

Regarding `COC(=O)c1ccc2c(c1)C[C@H](C(C)(C)O)O2` [ANODENDROIC ACID METHYL ESTER], the MIC was more than 5 µg.

`COc1cc(O)c(C(=O)CCc2ccc(O)cc2)c(O)c1` [ASEBOGENIN] came in with an MIC of more than 5 µg.

`O=C(N[C@H](CO)[C@H](O)c1ccc([N+](=O)[O-])cc1)C(Cl)Cl` [CHLORAMPHENICOL] had an MIC of 0.05 µg.

The molecule `COC(=O)c1ccc(O)c(C(C=C(C)C)c2c(OC)cc(O)c(C(=O)CCc3ccccc3)c2O)c1` (stereo not given) [PIPERADUNCIN A] displayed an MIC of more than 5 µg.

In the case of `COC(=O)c1ccc(O)c([C@H]2c3c(OC)cc(O)c(C(=O)CCc4ccccc4)c3O[C@@H]2C(C)(C)O)c1` [PIPERADUNCIN B], the MIC was more than 5 µg.

For `COc1cc(O)c(C(=O)CCc2ccccc2)c(O)c1Cc1c(OC)cc(O)c(C(=O)CCc2ccccc2)c1O` [PIPERADUNCIN C], the MIC was more than 5 µg.

For the molecule `COc1cc(O)c2c(c1)O[C@H](c1ccc(O)cc1)CC2=O` [SAKURANETIN], the MIC is more than 5 µg.

The values above are taken from ChEMBL document CHEMBL1149025, “Cytotoxic and antibacterial dihydrochalcones from Piper aduncum” (1994).
